Calls of active or inactive are those of the source.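 Rule for the calls, unless noted: active = viability at or under a set limit in both replicates, limit being median viability minus 3 SD (cut at about 48% in these data, passing the limit was not always enough); inconclusive = at or under the limit in just one replicate; inactive = at or above the limit in both replicates.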

What is called viability is a read-out of living cells in per cent, often relative to untreated cells. The inhibition is the change of the read-out against control, counted positive when it falls.

Test [1] can be described thus: SK-BR-3 cell growth inhibitors, pilot screen, 24 h, human (AID 572;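 active = viability at or below 10% of carrier control in both of two separate runs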;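 note: compound exposure lasted between 18 and 24 h rather than exactly 24 h; 100% = carrier-treated control wells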). Conditions: SK-BR-3 viability, CellTiter-Glo luminescence, at 10 µM, stronger effect = lower value. In general terms: Cellular ATP, detected with luciferase, serves as a proxy for viable cell number.
A short description of test [2]: HUVEC growth inhibition – cell-based, human, primary screen (AID 575;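 active = viability at or below 30% in both replicate assays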;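 note: 100% = median of untreated cell wells with 0.1% DMSO on each plate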). The note with it: HUVEC proliferation, CellTiter-Glo luminescence, 72 h; at 10 µM; stronger effect = lower value. In outline:
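System – primary HUVEC, no more than 12 passages · Medium – Low-serum (2% FBS) EBM, supplemented · Times – 72 h exposure, 37 °C, 5% CO2, 30 min RT equilibration · Measured by – luminescent ATP assay · Read-out – % viability relative to median vehicle-well signal on each plate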

The nature of test [3]: growth inhibitors of H69AR lung tumor, primary screen, human, duplicate replicates (AID 580).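 Note: 100% = mean luminescence of untreated wells and 0% = no signal.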 Conditions: H69AR lung tumor cells viability, ATP luminescence, 72 h; at 10 µM; stronger effect = lower value.
Test [4] in a line: reversal of MRP1-mediated doxorubicin resistance, pilot screen, H69AR cells, doxorubicin co-treatment (AID 601;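 active = viability loss from added drug above about 55%, and viability with drug at most 40%, in both replicates, limit read from the data, passing the limit was not always enough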). The note with it: CellTiter-Glo, 72 h, at 10 µM; for differential viability (reversal): stronger effect = higher value.
The nature of test [5]: 384-well plate pilot, post-Golgi transport modulator project, inhibition of yeast transport mutant growth (AID 636; in the data active = inhibition above about 31%). Conditions: absorbance 615 nm, about 18 h, stronger effect = higher value.
Test [6] can be described thus: growth suppression of yeast trafficking mutant, preliminary HTS, modulators of trafficking downstream of Golgi apparatus project, 1536-format plate, OD 615 nm (AID 637; in the data active = inhibition above about 30%). The note with it: yeast transport mutant growth, absorbance 615 nm, 18 h; stronger effect = higher value.
[7] abbreviates: H69AR cells + 2 uM doxorubicin, measured here: viability with 2 uM doxorubicin, stronger effect = lower value.
The mark [8] stands for this setting: H69AR cells, compound alone cytotoxicity.

With `Clc1ccc2c(c1)[C@H]1OCC[C@H]1[C@@H](c1ccco1)N2`, the viability in test [1] is 104% (inactive); in test [2], 89.6% (inactive); in test [3] it was 86% (inactive); in test [4] (setting [7]) it was 85.6%; in test [4] (setting [8]), 86%. Moreover, in test [4] (H69AR cells + 2 uM doxorubicin), the differential viability (reversal) is 0.43% (inactive). Moreover, the figures for the inhibition in test [5] and in test [6] were -0.13% (inactive) and -5.83% (inactive), respectively.
Regarding `CCc1nnc(-n2nc(C)cc2-c2ccccc2)n1N`, the viability is 107% (inactive) in test [1]; 118% (inactive) in test [2]; 93.5% (inactive) in test [3]; 90.7% in test [4] (setting [7]); 93.5% in test [4] (setting [8]). In test [4] (H69AR cells + 2 uM doxorubicin), the differential viability (reversal) was 2.83% (inactive). Further, the inhibition in test [5] is -2.47% (inactive); in test [6], -1.8% (inactive).
As for `O=C(Nc1ccc(Cl)cc1C(=O)O)c1ccc2c(c1)C(=O)N(Cc1ccco1)C2=O`, the viability in test [1] was 72% (inactive); in test [2] it was 86.6% (inactive); in test [3] it was 93.3% (inactive); in test [4] (setting [7]), 84.7%; in test [4] (setting [8]), 93.3%. Also, in test [4] (H69AR cells + 2 uM doxorubicin), the differential viability (reversal) is 8.62% (inactive). For the same molecule, the inhibition was -8.49% (inactive) in test [5] and 0.48% (inactive) in test [6].
As for `CC(=O)c1n[nH]nc1NC(=O)c1ccccc1`, the viability is 120% (inactive) in test [1]; 97.6% (inactive) in test [2]; 89.9% (inactive) in test [3]; 96.6% in test [4] (setting [7]); 89.9% in test [4] (setting [8]). The differential viability (reversal) in test [4] (H69AR cells + 2 uM doxorubicin) is -6.65% (inactive). In addition, the inhibition is -1.69% (inactive) in test [5] and 0.16% (inactive) in test [6].
Consider `Cn1c(C(=O)NCc2cccnc2)cc2sccc21`, for which the viability in test [1] was 115% (inactive); in test [2] it was 102% (inactive); in test [3], 93% (inactive); in test [4] (setting [7]), 95.8%; in test [4] (setting [8]) it was 93%. Besides, the differential viability (reversal) in test [4] (H69AR cells + 2 uM doxorubicin) was -2.84% (inactive). Besides, the inhibition in test [5] was 5.21% (inactive); in test [6] it was 11.1% (inactive).
For the molecule `N#Cc1ccc(CSc2nnc(-c3cccs3)n2-c2ccccc2)cc1`, the viability in test [1] is 78% (inactive); in test [2], 78% (inactive); in test [3], 78% (inactive); in test [4] (setting [7]), 44%; in test [4] (setting [8]) it was 78%. In addition, the differential viability (reversal) in test [4] (H69AR cells + 2 uM doxorubicin) was 34.1% (inactive). Further, the figures for the inhibition in test [5] and in test [6] were -0.82% (inactive) and -7.1% (inactive), respectively.
Take `Cc1cn(C2CC3OCC3O2)c(=O)[nH]c1=O` (stereo unspecified): the viability in test [1] is 101% (inactive); in test [2], 110% (inactive); in test [3], 94.2% (inactive); in test [4] (setting [7]) it was 98.5%; in test [4] (setting [8]), 94.2%. The differential viability (reversal) in test [4] (H69AR cells + 2 uM doxorubicin) is -4.39% (inactive). Further, the inhibition was -7.12% (inactive) in test [5] and -16.2% (inactive) in test [6].
For the molecule `CCOc1ccc(-c2cc(C(=O)N3CCN(c4ccccn4)CC3)c3ccccc3n2)cc1`, the viability in test [1] was 127% (inactive); in test [2], 43.5% (inactive); in test [3], 12.5% (active); in test [4] (setting [7]), 79.2%; in test [4] (setting [8]), 12.5%. Moreover, the differential viability (reversal) in test [4] (H69AR cells + 2 uM doxorubicin) is -66.7% (inactive). Moreover, the inhibition was 0.13% (inactive) in test [5] and -0.49% (inactive) in test [6].
Take `O=C(NCN1CCCCC1)c1cccnc1`: the viability in test [1] was 134% (inactive); in test [2], 102% (inactive); in test [3], 106% (inactive); in test [4] (setting [7]), 107%; in test [4] (setting [8]), 106%. Besides, the differential viability (reversal) in test [4] (H69AR cells + 2 uM doxorubicin) is -0.935% (inactive). For the same molecule, the figures for the inhibition in test [5] and in test [6] were -3.9% (inactive) and 6.07% (inactive), respectively.
Regarding `c1ccc2c(c1)CCCC2C1=NCCN1` (stereo unspecified), the viability is 100% (inactive) in test [1]; 84.6% (inactive) in test [2]; 95.3% (inactive) in test [3]; 88.6% in test [4] (setting [7]); 95.3% in test [4] (setting [8]). Also, the differential viability (reversal) in test [4] (H69AR cells + 2 uM doxorubicin) was 6.75% (inactive). Moreover, the inhibition is -2.6% (inactive) in test [5] and 1% (inactive) in test [6].
`O=C(NCc1cccnc1)c1cccc(C(F)(F)F)c1`: the viability in test [1] is 87% (inactive); in test [2], 109% (inactive); in test [3] it was 112% (inactive); in test [4] (setting [7]), 95.7%; in test [4] (setting [8]), 112%. The differential viability (reversal) in test [4] (H69AR cells + 2 uM doxorubicin) was 16% (inactive). Further, the inhibition in test [5] was -5.34% (inactive); in test [6], 6.55% (inactive).
Take `CCC(CC)C1C(C#N)=C(N)Oc2n[nH]c(C)c21` (stereo unspecified): the viability in test [1] was 85% (inactive); in test [2] it was 91.9% (inactive); in test [3], 24.9% (active); in test [4] (setting [7]), 69.6%; in test [4] (setting [8]), 24.9%. Moreover, the differential viability (reversal) in test [4] (H69AR cells + 2 uM doxorubicin) was -44.6% (inactive). Also, the inhibition in test [5] is -6.22% (inactive); in test [6] it was -0.18% (inactive).

The record behind these values is PubChem BioAssay.
